# Test results taken from ChEMBL document CHEMBL4665627 (Eur J Med Chem, 2019).
# Columns and labels:
# Staphylococcus aureus [1] = experiment: Antibacterial activity against Staphylococcus aureus ATCC 25923 assessed as inhibition of bacterial growth after 24 hrs by CLSI protocol based two fold serial dilution method; type: functional
# In short: (§1)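 Two-fold serial broth dilution in 96-well plates following CLSI; MIC (mM) taken as the lowest concentration giving complete growth inhibition; MIC values from three independent experiments.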
# Acinetobacter baumannii = experiment: Antibacterial activity against Acinetobacter baumannii assessed as inhibition of bacterial growth after 24 hrs by CLSI protocol based two fold serial dilution method; type: functional; in short: as §1
# Escherichia coli [2] = experiment: Antibacterial activity against Escherichia coli ATCC 25922 assessed as inhibition of bacterial growth after 24 hrs by CLSI protocol based two fold serial dilution method; type: functional; in short: as §1
# Staphylococcus aureus [3] = experiment: Antibacterial activity against Staphylococcus aureus assessed as inhibition of bacterial growth after 24 hrs by CLSI protocol based two fold serial dilution method; type: functional; in short: as §1
# Candida parapsilosis = experiment: Antifungal activity against Candida parapsilosis ATCC 22019 assessed as inhibition of fungal growth after 24 hrs by CLSI protocol based two fold serial dilution method; type: functional; conditions: Lodderomyces parapsilosis; in short: as §1
# Staphylococcus aureus [4] = experiment: Antibacterial activity against methicillin-resistant Staphylococcus aureus N315 assessed as inhibition of bacterial growth after 24 hrs by CLSI protocol based two fold serial dilution method; type: functional
# Candida albicans [5] = experiment: Antifungal activity against Candida albicans assessed as inhibition of fungal growth after 24 hrs by CLSI protocol based two fold serial dilution method; type: functional; in short: as §1
# Candida tropicalis = experiment: Antifungal activity against Candida tropicalis assessed as inhibition of fungal growth after 24 hrs by CLSI protocol based two fold serial dilution method; type: functional; in short: as §1
# Pseudomonas aeruginosa [6] = experiment: Antibacterial activity against Pseudomonas aeruginosa ATCC 27853 assessed as inhibition of bacterial growth after 24 hrs by CLSI protocol based two fold serial dilution method; type: functional; in short: as §1
# Saccharomyces cerevisiae = experiment: Inhibition of Saccharomyces cerevisiae CGMCC 2.145 chitin synthase at 300 ug/ml using GlcNAc and UDP-GlcNAc as substrate incubated for 60 mins by microplate reader analysis relative to control; conditions: dose 300.0 µg/ml
# In short: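 Chitin synthase inhibition ratio measured at 300 µg/mL test compound, relative to untreated control.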
# Candida albicans [7] = experiment: Antifungal activity against Candida albicans ATCC 90023 assessed as inhibition of fungal growth after 24 hrs by CLSI protocol based two fold serial dilution method; type: functional; in short: as §1
# Staphylococcus aureus [8] = experiment: Antibacterial activity against Staphylococcus aureus ATCC 29213 assessed as inhibition of bacterial growth after 24 hrs by CLSI protocol based two fold serial dilution method; type: functional
# Escherichia coli [9] = experiment: Antibacterial activity against Escherichia coli assessed as inhibition of bacterial growth after 24 hrs by CLSI protocol based two fold serial dilution method; type: functional; in short: as §1
# Pseudomonas aeruginosa [10] = experiment: Antibacterial activity against Pseudomonas aeruginosa assessed as inhibition of bacterial growth after 24 hrs by CLSI protocol based two fold serial dilution method; type: functional; in short: as §1
# Enterococcus faecalis = experiment: Antibacterial activity against Enterococcus faecalis assessed as inhibition of bacterial growth after 24 hrs by CLSI protocol based two fold serial dilution method; type: functional; in short: as §1
# Aspergillus fumigatus = experiment: Antifungal activity against Aspergillus fumigatus assessed as inhibition of fungal growth after 24 hrs by CLSI protocol based two fold serial dilution method; type: functional; in short: as §1
# Klebsiella pneumoniae = experiment: Antibacterial activity against Klebsiella pneumoniae assessed as inhibition of bacterial growth after 24 hrs by CLSI protocol based two fold serial dilution method; type: functional; in short: as §1
Compound,MIC (Staphylococcus aureus [1]),MIC (Acinetobacter baumannii),MIC (Escherichia coli [2]),MIC (Staphylococcus aureus [3]),MIC (Candida parapsilosis),MIC (Staphylococcus aureus [4]),MIC (Candida albicans [5]),MIC (Candida tropicalis),MIC (Pseudomonas aeruginosa [6]),inhibition (Saccharomyces cerevisiae),MIC (Candida albicans [7]),MIC (Staphylococcus aureus [8]),MIC (Escherichia coli [9]),MIC (Pseudomonas aeruginosa [10]),MIC (Enterococcus faecalis),MIC (Aspergillus fumigatus),MIC (Klebsiella pneumoniae)
CCCCN1CCN(c2cc3c(cc2F)c(=O)c(-c2csc(N)n2)cn3CC)CC1,9 µM,19 µM,37 µM,75 µM,19 µM,149 µM,149 µM,9 µM,75 µM,41.4%,149 µM,19 µM,149 µM,298 µM,75 µM,9 µM,5 µM
CCn1cc(-c2csc(N)n2)c(=O)c2cc(F)c(N3CCN(C(C)=O)CC3)cc21,39 µM,39 µM,39 µM,77 µM,39 µM,77 µM,19 µM,77 µM,10 µM,71.1%,19 µM,19 µM,77 µM,39 µM,39 µM,19 µM,39 µM
CCN1CCN(c2cc3c(cc2F)c(=O)c(-c2csc(N)n2)cn3CC)CC1,80 µM,319 µM,160 µM,319 µM,80 µM,319 µM,319 µM,40 µM,160 µM,,319 µM,638 µM,319 µM,319 µM,319 µM,160 µM,160 µM
C#CCN1CCN(c2cc3c(cc2F)c(=O)c(-c2csc(N)n2)cn3CC)CC1,39 µM,19 µM,19 µM,19 µM,10 µM,20 µM,19 µM,39 µM,5 µM,,19 µM,5 µM,156 µM,19 µM,19 µM,19 µM,10 µM
CCn1cc(-c2csc(N)n2)c(=O)c2cc(F)c(N3CCN(CC(C)O)CC3)cc21 (stereo not given),148 µM,19 µM,37 µM,37 µM,148 µM,148 µM,148 µM,297 µM,5 µM,,148 µM,148 µM,594 µM,148 µM,297 µM,37 µM,9 µM
CCOC(=O)CN1CCN(c2cc3c(=O)c(-c4csc(N)n4)cn(CC)c3cc2Cl)CC1,135 µM,135 µM,1080 µM,135 µM,135 µM,67 µM,269 µM,135 µM,269 µM,,67 µM,539 µM,269 µM,269 µM,539 µM,539 µM,67 µM
CCn1cc(-c2csc(N)n2)c(=O)c2cc(F)c(N3CCN(C=O)CC3)cc21,160 µM,319 µM,160 µM,638 µM,160 µM,638 µM,160 µM,638 µM,80 µM,,166 µM,638 µM,638 µM,638 µM,319 µM,638 µM,319 µM
CCn1cc(-c2csc(N)n2)c(=O)c2cc(F)c(N3CCN(C)CC3)cc21,41 µM,331 µM,165 µM,165 µM,331 µM,331 µM,165 µM,661 µM,165 µM,,165 µM,331 µM,661 µM,331 µM,331 µM,331 µM,83 µM
CCn1cc(-c2csc(N)n2)c(=O)c2cc(F)c(N3CCN(CC(=O)N(C)C)CC3)cc21,17 µM,140 µM,70 µM,35 µM,279 µM,70 µM,70 µM,70 µM,70 µM,,140 µM,70 µM,140 µM,279 µM,140 µM,70 µM,35 µM
CCCN1CCN(c2cc3c(cc2F)c(=O)c(-c2csc(N)n2)cn3CC)CC1,154 µM,154 µM,308 µM,308 µM,308 µM,308 µM,308 µM,308 µM,154 µM,,308 µM,617 µM,308 µM,617 µM,154 µM,154 µM,154 µM
CCCCCCCCCCN1CCN(c2cc3c(cc2F)c(=O)c(-c2csc(N)n2)cn3CC)CC1,499 µM,249 µM,499 µM,499 µM,249 µM,997 µM,997 µM,499 µM,249 µM,,997 µM,997 µM,499 µM,499 µM,499 µM,125 µM,499 µM
CCn1cc(-c2csc(N)n2)c(=O)c2cc(F)c(N3CCN(CC(C)=O)CC3)cc21,19 µM,298 µM,298 µM,37 µM,298 µM,298 µM,597 µM,298 µM,149 µM,,37 µM,298 µM,597 µM,597 µM,149 µM,597 µM,37 µM
CCn1cc(-c2csc(N)n2)c(=O)c2cc(N3CCNCC3)c(Cl)cc21,82 µM,1320 µM,164 µM,82 µM,1320 µM,658 µM,329 µM,329 µM,658 µM,,164 µM,329 µM,329 µM,41 µM,329 µM,164 µM,164 µM
CCOC(=O)CN1CCN(c2cc3c(cc2F)c(=O)c(-c2csc(N)n2)cn3CC)CC1,17 µM,35 µM,558 µM,70 µM,279 µM,139 µM,70 µM,139 µM,70 µM,,70 µM,139 µM,279 µM,139 µM,279 µM,558 µM,139 µM
CCCCCCCCN1CCN(c2cc3c(cc2F)c(=O)c(-c2csc(N)n2)cn3CC)CC1,264 µM,528 µM,1060 µM,264 µM,264 µM,528 µM,1060 µM,264 µM,264 µM,,1060 µM,528 µM,264 µM,264 µM,528 µM,16 µM,264 µM
CCn1cc(-c2csc(N)n2)c(=O)c2cc(F)c(N3CCNCC3)cc21,171 µM,343 µM,343 µM,86 µM,343 µM,171 µM,171 µM,685 µM,343 µM,,171 µM,343 µM,171 µM,21 µM,171 µM,343 µM,171 µM
CCCCCCN1CCN(c2cc3c(cc2F)c(=O)c(-c2csc(N)n2)cn3CC)CC1,140 µM,70 µM,140 µM,140 µM,560 µM,280 µM,1120 µM,560 µM,140 µM,,1120 µM,280 µM,134 µM,280 µM,70 µM,1120 µM,140 µM
CCn1cc(-c2csc(N)n2)c(=O)c2cc(F)c(N3CCN(CC(=O)N(C(C)C)C(C)C)CC3)cc21,249 µM,249 µM,498 µM,62 µM,996 µM,124 µM,996 µM,498 µM,249 µM,,498 µM,249 µM,498 µM,249 µM,249 µM,498 µM,498 µM
